Activity calls are given as the source filed them. No cut-off for these calls is given here. Where a SMILES comes first, the peptide text is derived from it. [ ]: non-standard residue; d: D form. The star is where a group is joined. Cbz = O=C(OCc1ccccc1)*
Columns and labels:
[1] = Inhibition of proteasomal turnover of p97-independent ODD-luciferase reporter substrate in human HeLa cells incubated for 120 mins by luciferase reporter gene assay; format: functional, cell-based; conditions: 2 h
Summary of the method: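 HeLa cells co-expressing UbG76V-GFP and ODD-Luc were seeded at 5000/well in clear DMEM with 2.5% FBS. They were pretreated with 4 μM MG132 for 60 min at 37 °C, washed with PBS, then given cycloheximide plus compound for 120 min at 37 °C and washed. GFP was read by high-content confocal imaging, then luminescence after 10 min with D-luciferin at r.t. IC50 was fitted from quadruplicates.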

[2] = biological target: T1, Transitional endoplasmic reticulum ATPase (Homo sapiens, UniProt P55072); experiment: Inhibition of p97 in human HeLa cells assessed as reduction in proteasomal turnover of p97-dependent reporter substrate UbG76V-GFP incubated for 120 mins by GFP fluorescence imaging
Target sequence in this assay (P55072 whole entry): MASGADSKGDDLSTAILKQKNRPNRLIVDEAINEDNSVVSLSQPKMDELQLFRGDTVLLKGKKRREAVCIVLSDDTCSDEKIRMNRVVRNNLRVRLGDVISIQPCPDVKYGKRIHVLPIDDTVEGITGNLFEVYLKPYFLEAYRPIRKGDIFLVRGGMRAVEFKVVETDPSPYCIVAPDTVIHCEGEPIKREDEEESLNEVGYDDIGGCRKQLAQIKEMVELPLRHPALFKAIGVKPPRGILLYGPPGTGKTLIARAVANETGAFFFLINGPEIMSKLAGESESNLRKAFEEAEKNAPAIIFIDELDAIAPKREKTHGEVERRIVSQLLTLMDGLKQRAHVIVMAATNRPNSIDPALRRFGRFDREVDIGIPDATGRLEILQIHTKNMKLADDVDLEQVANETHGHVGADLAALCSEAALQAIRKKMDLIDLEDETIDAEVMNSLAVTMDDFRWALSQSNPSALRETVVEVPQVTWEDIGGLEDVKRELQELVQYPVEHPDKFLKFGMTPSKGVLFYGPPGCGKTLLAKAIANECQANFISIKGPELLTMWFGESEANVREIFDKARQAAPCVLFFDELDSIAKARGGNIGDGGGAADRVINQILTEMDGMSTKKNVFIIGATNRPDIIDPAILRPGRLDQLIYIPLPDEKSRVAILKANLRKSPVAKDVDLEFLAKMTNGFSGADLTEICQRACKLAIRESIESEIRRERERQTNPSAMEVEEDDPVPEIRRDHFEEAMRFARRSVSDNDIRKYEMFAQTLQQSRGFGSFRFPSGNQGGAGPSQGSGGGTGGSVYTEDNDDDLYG

[3] = biological target: T1, Transitional endoplasmic reticulum ATPase; experiment: Inhibition of His6-tagged p97 (unknown origin) expressed in Escherichia coli BL21 (DE3) assessed as reduction in ATPase activity measured after 60 mins by biomol green reagent based assay
Summary of the method: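 His6-p97 expressed in E. coli BL21(DE3), purified by Ni-NTA and gel filtration (500–600 kDa fractions, ≥95% pure). Phosphate read by Biomol Green at 635 nm. Eight-dose titrations; IC50 from six replicates. Thiol tests added DTT or cysteine during preincubation.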
Target sequence in this assay (P55072 whole entry): as above

[4] = biological target: T1, Transitional endoplasmic reticulum ATPase; experiment: Irreversible inhibition of p97 in human HeLa cells assessed as reduction in p97-dependent reporter substrate UbG76V-GFP degradation preincubated followed by washout and measured after 17 hrs by luciferase reporter gene assay; format: cell-based; conditions: in the assay text read “GFP fluorescence assay” for “luciferase reporter gene assay”
Summary of the method: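 HeLa cells expressing UbG76V-GFP/ODD-Luc, 5000 cells/well in DMEM with 2.5% FBS. Pretreated with 4 μM MG132 for 60 min at 37 °C, PBS-washed, then given cycloheximide plus compound for 120 min. After washout, GFP decay followed in cycloheximide for an additional 17 h. GFP read by high-content imaging; luciferase read with D-luciferin; quadruplicates.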
Target sequence in this assay (P55072 2-806 limits assumed): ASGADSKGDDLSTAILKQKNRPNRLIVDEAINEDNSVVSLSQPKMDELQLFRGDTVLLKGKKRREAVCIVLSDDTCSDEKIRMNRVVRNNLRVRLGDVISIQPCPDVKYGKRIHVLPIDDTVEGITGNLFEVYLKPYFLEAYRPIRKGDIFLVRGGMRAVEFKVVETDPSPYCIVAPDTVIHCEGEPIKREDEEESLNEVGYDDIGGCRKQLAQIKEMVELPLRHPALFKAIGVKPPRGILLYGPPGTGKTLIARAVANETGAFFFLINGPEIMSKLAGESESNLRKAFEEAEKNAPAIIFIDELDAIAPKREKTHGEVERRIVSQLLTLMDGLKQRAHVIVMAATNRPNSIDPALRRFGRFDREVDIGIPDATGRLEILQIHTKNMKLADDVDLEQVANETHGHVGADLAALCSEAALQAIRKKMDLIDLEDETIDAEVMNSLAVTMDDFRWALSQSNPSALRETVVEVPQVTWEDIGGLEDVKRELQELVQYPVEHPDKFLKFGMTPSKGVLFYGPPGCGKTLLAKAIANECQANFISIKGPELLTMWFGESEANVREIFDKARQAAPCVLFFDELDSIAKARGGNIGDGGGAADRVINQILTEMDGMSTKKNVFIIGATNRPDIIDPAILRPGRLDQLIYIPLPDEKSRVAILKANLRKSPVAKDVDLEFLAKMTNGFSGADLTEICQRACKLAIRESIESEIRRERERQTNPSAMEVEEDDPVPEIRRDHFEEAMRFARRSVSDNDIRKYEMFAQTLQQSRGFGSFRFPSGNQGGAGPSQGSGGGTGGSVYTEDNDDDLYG

[5] = Inhibition of yeast Cdc48 T532C mutant assessed as reduction in ATPase activity measured after 60 mins by biomol green reagent based assay; design: species or system Saccharomyces cerevisiae
Summary of the method: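 Yeast Cdc48 ATPase activity with 200 μM ATP in Tris pH 7.4 buffer containing MgCl2, EDTA, TCEP and Triton X-100, 60 min at room temperature. Biomol Green read at 635 nm. Eight-dose titration; IC50 from six replicates.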

[6] = Selectivity ratio of IC50 for antiproliferative activity against NMS-873-resistant human HCT-116 cells to IC50 for antiproliferative activity against human HCT-116 cells; format: functional

Row | inhibition [4] | SMILES | IC50 [1] | IC50 [2] | IC50 [3] | IC50 [5] | Selectivity ratio [6]
1 |  | C=CC(=O)Nc1ncnc2c1c(-c1ccc(-c3ccccc3)cc1)nn2C(C)(C)C | > 30 µM | 2.1 µM | 2.8 µM |  | 
2 |  | O=C(O)/C=C/c1ccc2c(c1)OCO2 | > 30 µM | > 30 µM | > 30 µM |  | 
3 |  | CNc1ncnc2c1c(-c1ccc3ccccc3c1)nn2C(C)(C)C | > 30 µM | > 30 µM | > 50 µM |  | 
4 |  | CCC(=O)Oc1ccc(/C=C/[N+](=O)[O-])cc1OC | 1.6 µM | 4.3 µM | 3.4 µM |  | 
5 |  | COc1cc(/C=C/[N+](=O)[O-])ccc1OC(C)=O | 2.3 µM | 5.7 µM | 3.6 µM |  | 
6 | inactive | CC(C)C[C@@H](C=O)NC(=O)[C@@H](CC(C)C)NC(=O)[C@H](CC(C)C)NC(=O)OCc1ccccc1 (Cbz-Leu-[dL]-Leu-aldehyde) |  |  |  |  | 
7 |  | C=CC(=O)N(C(=O)C=C)c1ncnc2c1c(-c1ccccc1)nn2C(C)(C)C | > 30 µM | 5.4 µM | 1.1 µM | 26 µM | 
8 |  | Cc1ccc(C(=O)C#Cc2ccccc2)cc1 | 5.2 µM | 3.4 µM | 0.2 µM |  | 
9 |  | C=CC(=O)N(C(=O)C=C)c1ncnc2c1c(-c1ccc(-c3ccccc3)cc1)nn2C(C)(C)C | > 30 µM | 6.1 µM | 0.9 µM |  | 
10 |  | C=CC(=O)N(C(=O)C=C)c1ncnc2c1c(-c1ccc3ccccc3c1)nn2C(C)(C)C | > 30 µM | 2.5 µM | 1.3 µM | 22 µM | 
11 |  | Cc1ccc(-c2c(C(=O)CCl)n(CCCO)c3ncnc(N)c23)cc1 | 4 µM | 5.8 µM | 3.9 µM |  | 
12 |  | Cc1ccc(-c2c(C(=O)CF)n(CCCO)c3ncnc(N)c23)cc1 | 39 µM | 47 µM | > 30 µM |  | 
13 |  | O=[N+]([O-])/C=C/c1ccc(F)c(Br)c1 | 2 µM | 1.8 µM | 1.7 µM |  | 
14 |  | CC(C)(C)n1nc(-c2ccc(-c3ccccc3)cc2)c2c(N)ncnc21 | > 30 µM | > 30 µM | > 50 µM |  | 
15 |  | CC(C)(C)n1nc(-c2ccc3ccccc3c2)c2c(N)ncnc21 | > 30 µM | > 30 µM | > 100 µM | > 100 µM | 
16 |  | Cc1cc(OCc2nnc(SC3CCCC3)n2-c2cccnc2)ccc1-c1ccc(S(C)(=O)=O)cc1 |  |  |  |  | 4.5
17 |  | CC(C)(C)n1nc(-c2ccccc2)c2c(NC(=O)CCl)ncnc21 | > 30 µM | 31 µM | 4.5 µM | 35 µM | 
18 |  | CC(C)(C)n1nc(-c2ccccc2)c2c(N)ncnc21 | > 30 µM | > 30 µM | > 100 µM | > 100 µM | 
19 |  | O=[N+]([O-])/C=C/c1cccc([N+](=O)[O-])c1 | 4 µM | 1.7 µM | 1.2 µM |  | 
20 |  | CC1(C)C(N(O)C(=O)Nc2ccc(Cl)cc2)N(c2ccc(Cl)cc2)C(=O)N1CC(=O)N/N=C/C=C/c1ccc([N+](=O)[O-])o1 (stereo not given) |  | 3.7 µM | > 30 µM |  | 
21 |  | O=[N+]([O-])/C=C/c1cccnc1 | 3 µM | 2.9 µM | 0.7 µM |  | 
22 |  | COc1cc(/C=C/[N+](=O)[O-])ccc1OC(=O)c1ccccc1 | 10 µM | 5.7 µM | 2 µM |  | 
23 |  | C=CC(=O)Nc1ccc2ncnc(Nc3ccc(-c4ccccc4)cc3)c2c1 | 11 µM | 18 µM | 10 µM |  | 
24 |  | O=[N+]([O-])/C=C/c1c(F)c(F)c(F)c(F)c1F | 2.1 µM | 2.7 µM | 2.4 µM |  | 
25 |  | COc1ccc(/C=C/[N+](=O)[O-])cc1OC | 1.8 µM | 1.9 µM | 3.1 µM |  | 
26 |  | COc1cc(/C=C/[N+](=O)[O-])ccc1O | 5 µM | 6.8 µM | 13 µM |  | 
27 |  | O=[N+]([O-])/C=C/c1ccc2c(c1)OCO2 | 3.9 µM | 1.6 µM | 1.7 µM |  | 
28 |  | C=CC(=O)Nc1ncnc2c1c(-c1ccc3ccccc3c1)nn2C(C)(C)C | > 30 µM | 2 µM | 3 µM | 24 µM | 

Source: ChEMBL document CHEMBL4732155 (Eur J Med Chem, 2021)
